Converted amounts (≈) assume the structure as drawn. The source made the active and inactive calls. The calls are words filed in the database; no cut-off is given here.
Key:
[1] = system: Staphylococcus aureus; assay: Antibacterial activity against methicillin resistant Staphylococcus aureus ATCC BAA-44 at 128 to 256 ug/ml after 18 hrs by broth microdilution method; format: functional, organism-based
[2] = system: HeLa; assay: Cytotoxicity against human HeLa cells assessed as cell growth inhibition measured after 24 hrs by Celltiter Glo luminescent assay; format: cell-based; details: hela, 24 h
[3] = system: Staphylococcus aureus; assay: Potentiation of cefazolin induced antibacterial activity against methicillin resistant Staphylococcus aureus ATCC BAA-44 assessed as minimum resensitizing concentration after 18 hrs by broth microdilution method; format: functional; details: ATCC BAA-44, 18 h, read-out: MEC
Outline: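 Compound titrated in the presence of cefazolin at its CLSI breakpoint (8 μg/mL); MRC is the compound concentration at which no overnight growth occurs, in μg/mL; confirmed in triplicate.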

[4] = system: Staphylococcus aureus; assay: Antibacterial activity against methicillin resistant Staphylococcus aureus ATCC BAA-44 after 18 hrs by broth microdilution method; format: functional; details: ATCC BAA-44, 18 h
Outline: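 Compound alone, MIC by standard CLSI broth microdilution; lowest concentration with no growth, reported in μg/mL; confirmed in triplicate.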

[5] = system: Staphylococcus aureus; assay: Ratio of MIC for antibacterial activity against methicillin resistant Staphylococcus aureus ATCC BAA-44 to MEC for potentiation of cefazolin induced antibacterial activity against methicillin resistant Staphylococcus aureus ATCC BAA-44; format: functional
Outline: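 Compound MIC alone (CLSI broth microdilution) divided by its MRC with cefazolin at the 8 μg/mL breakpoint, both against MRSA BAA-44; each confirmed in triplicate.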

Structure (SMILES) | Activity [1] | GI50 [2] [µg/mL] | minimal effective concentration [3] [µg/mL] | MIC [4] [µg/mL] | Ratio [5]
Cc1nnc(SCC2=C(C(=O)O)N3C(=O)[C@@H](NC(=O)Cn4cnnn4)[C@H]3SC2)s1 | Active |  |  |  | 
Clc1ccc2[nH]c3c(c2c1)CCN(c1nc2c(Cl)c(Cl)c(Cl)cc2s1)C3 |  | 11.7 (≈ 26.4 µM) | 1 | 2 (≈ 4.51 µM) | 
O=C(O)C1CN(c2nc3ccc(Cl)cc3s2)Cc2[nH]c3ccc(Cl)cc3c21 (racemic) |  | 65 (≈ 155 µM) | 16 | 32 (≈ 76.5 µM) | 0
Cc1ccc2nc(N3CCc4c([nH]c5ccc(Cl)cc45)C3)sc2c1 |  |  | > 64 |  | 0
COc1ccc2[nH]c3c(c2c1)CCN(c1nc2ccc(Cl)cc2s1)C3 |  |  | > 64 |  | 
Clc1ccc2sc(N3CCc4c([nH]c5ccc(Cl)cc45)C3)nc2c1 |  |  | > 64 |  | 0
FC(F)(F)c1cnc2nc(N3CCc4c([nH]c5ccc(Cl)cc45)C3)sc2c1 |  |  | > 64 |  | 
CO/N=C(\C(=O)N[C@@H]1C(=O)N2C(C(=O)O)=C(COC(N)=O)CS[C@H]12)c1ccco1 | Active |  |  |  | 
Cn1c(N2CCc3c([nH]c4ccc(Cl)cc34)C2)nc2ccc(C(F)(F)F)cc21 |  |  | > 64 |  | 
Fc1ccc2[nH]c3c(c2c1)CCN(c1nc2ccc(Cl)cc2s1)C3 |  |  | > 64 |  | 
S=C(Nc1ccc(Cl)cc1)N1CCc2c([nH]c3ccc(Cl)cc23)C1 |  |  | 2 | 4 (≈ 10.6 µM) | 2
Cl.NCC(=O)Nc1cc(Cl)c2nc(N3CCc4c([nH]c5ccc(Cl)cc45)C3)sc2c1 |  | 14.8 | 2 |  | 
Clc1ccc2[nH]c3c(c2c1)CCN(c1nc2ccc(Br)cc2s1)C3 |  | 5.1 (≈ 12.2 µM) | 2 | > 64 | 
COCOCC1CN(c2nc3ccc(Cl)cc3s2)Cc2[nH]c3ccc(Cl)cc3c21 (racemic) |  | 7 (≈ 15.6 µM) | 2 |  | 
OCC1CN(c2nc3ccc(Cl)cc3s2)Cc2[nH]c3ccc(Cl)cc3c21 (racemic) |  | 10.8 (≈ 26.7 µM) | 2 |  | 
Clc1ccc2[nH]c3c(c2c1)CCN(c1nc2ccccc2s1)C3 |  |  | > 64 |  | 0
C[N+](C)(C)CC1CN(c2nc3ccc(Cl)cc3s2)Cc2[nH]c3ccc(Cl)cc3c21.[I-] (racemic) |  | 18 | 4 | 8 | 
FC(F)(F)c1cc(Br)cc2sc(N3CCc4c([nH]c5ccc(Cl)cc45)C3)nc12 |  | 5.9 (≈ 12.1 µM) | 0.5 | 4 (≈ 8.22 µM) | 
CN(C)CC1CN(c2nc3ccc(Cl)cc3s2)Cc2[nH]c3ccc(Cl)cc3c21 (racemic) |  | 5.2 (≈ 12.1 µM) | 1 | 2 (≈ 4.64 µM) | 
FC(F)(F)c1ccc(NC(=S)N2CCc3c([nH]c4ccc(Cl)cc34)C2)cc1 |  |  | 1 | 2 (≈ 4.88 µM) | 2
CCOC(=O)c1ccc2nc(N3CCc4c([nH]c5ccc(Cl)cc45)C3)sc2c1 |  |  | > 64 |  | 
Clc1ccc2[nH]c3c(c2c1)CCN(c1nc2c(Cl)cccc2s1)C3 |  | 27.7 (≈ 74 µM) | 2 | > 64 | 32
Cn1c(N2CCc3c([nH]c4ccc(Cl)cc34)C2)nc2ccccc21 |  |  | > 64 |  | 
Clc1ccc2nc(N3CCc4c([nH]c5ccc(Br)cc45)C3)sc2c1 |  |  | 1 | 4 (≈ 9.55 µM) | 
Oc1cc(Cl)c2nc(N3CCc4c([nH]c5ccc(Cl)cc45)C3)sc2c1 |  | 5.5 (≈ 14.1 µM) | 8 | > 32 | 
CN(C)C(=O)C1CN(c2nc3ccc(Cl)cc3s2)Cc2[nH]c3ccc(Cl)cc3c21 (racemic) |  |  | > 32 |  | 0
Clc1cc(Cl)c2nc(N3CCc4c([nH]c5ccc(Cl)cc45)C3)sc2c1 |  | 16.1 (≈ 39.4 µM) | 1 | 2 (≈ 4.89 µM) | 
NCCNCC1CN(c2nc3ccc(Cl)cc3s2)Cc2[nH]c3ccc(Cl)cc3c21 (racemic) |  | 2.4 (≈ 5.38 µM) | 2 |  | 

Structure (SMILES) | Activity [1] | GI50 [2] [µg/mL] | minimal effective concentration [3] [µg/mL] | MIC [4] [µg/mL] | Ratio [5]
Cl.NCCNc1cc(C(F)(F)F)c2nc(N3CCc4c([nH]c5ccc(Cl)cc45)C3)sc2c1 |  | 7.4 | 1 |  | 
Clc1ccc2nc(N3CCc4c([nH]c5ccc(Cl)cc45)C3)sc2c1 |  | 13.2 (≈ 35.3 µM) | 2 | > 64 | 32
COC(=O)C1CN(c2nc3ccc(Cl)cc3s2)Cc2[nH]c3ccc(Cl)cc3c21 (racemic) |  | 6.6 (≈ 15.3 µM) | 1 | > 32 | 32
CCn1c2c(c3cc(Cl)ccc31)CCN(c1nc3ccc(Cl)cc3s1)C2 |  |  | > 64 |  | 
Cl.NCCSCC1CN(c2nc3ccc(Cl)cc3s2)Cc2[nH]c3ccc(Cl)cc3c21 (racemic) |  | 3.8 | 1 |  | 
Clc1ccc2nc(N3CCc4c([nH]c5cccc(Cl)c45)C3)sc2c1 |  |  | 16 | > 16 | 
Clc1ccc2[nH]c3c(c2c1)CCN(c1nc2ccccc2o1)C3 |  |  | > 64 |  | 0
CNc1cc(C(F)(F)F)c2nc(N3CCc4c([nH]c5ccc(Cl)cc45)C3)sc2c1 |  | 15.4 (≈ 35.2 µM) | 2 | > 32 | 
Clc1ccc2[nH]c3c(c2c1)CCN(c1nc2cccc(Cl)c2s1)C3 |  | 6.7 (≈ 17.9 µM) | 1 | 4 (≈ 10.7 µM) | 
Cl.Nc1cc(C(F)(F)F)c2nc(N3CCc4c([nH]c5ccc(Cl)cc45)C3)sc2c1 |  | 32 | 2 | 16 | 
NCC1CN(c2nc3ccc(Cl)cc3s2)Cc2[nH]c3ccc(Cl)cc3c21 (racemic) |  | 1.5 (≈ 3.72 µM) | 1 |  | 
FC(F)(F)c1ccc2nc(N3CCc4c([nH]c5ccc(Cl)cc45)C3)sc2c1 |  | 4.6 (≈ 11.3 µM) | 0.5 | > 64 | 
FC(F)(F)c1ccc2nc(N3CCc4c([nH]c5ccc(Cl)cc45)C3)oc2c1 |  |  | > 64 |  | 0
N=CNCC1CN(c2nc3ccc(Cl)cc3s2)Cc2[nH]c3ccc(Cl)cc3c21 (racemic) |  | 3.8 (≈ 8.83 µM) | 2 | 4 (≈ 9.29 µM) | 
COc1cc(Cl)c2nc(N3CCc4c([nH]c5ccc(Cl)cc45)C3)sc2c1 |  |  | > 32 |  | 
NCCOc1cc(Cl)c2nc(N3CCc4c([nH]c5ccc(Cl)cc45)C3)sc2c1 |  |  | 4 | 8 (≈ 18.5 µM) | 
Clc1ccc2nc(N3CCc4c([nH]c5c(Cl)cccc45)C3)sc2c1 |  |  | 16 | > 16 | 
Clc1ccc2c3c([nH]c2c1)CN(c1nc2ccc(Cl)cc2s1)CC3 |  |  | > 64 |  | 
Clc1ccc2nc(N3CCc4c([nH]c5ccc(Cl)cc45)C3)oc2c1 |  |  | > 64 |  | 0
CCOC(=O)C1c2[nH]c3ccc(Cl)cc3c2CCN1c1nc2ccc(Cl)cc2s1 (stereo unspecified) |  |  | > 64 |  | 
Clc1ccc2[nH]c3c(c2c1)CCN(c1nc2c(Cl)cc(Br)cc2s1)C3 |  | 22 (≈ 48.5 µM) | 8 | > 32 | 
FC(F)(F)Oc1ccc2nc(N3CCc4c([nH]c5ccc(Cl)cc45)C3)sc2c1 |  | 7.3 (≈ 17.2 µM) | 1 |  | 0
Nc1ccc2nc(N3CCc4c([nH]c5ccc(Cl)cc45)C3)sc2c1 |  |  | > 64 |  | 
Clc1ccc2[nH]c3c(c2c1)CCN(c1nc2ncccc2s1)C3 |  |  | > 64 |  | 
FC(F)(F)c1cccc2sc(N3CCc4c([nH]c5ccc(Cl)cc45)C3)nc12 |  | 8 (≈ 19.6 µM) | 1 | > 32 | 32
Cn1c(N2CCc3c([nH]c4ccc(Cl)cc34)C2)nc2ccc(Cl)cc21 |  |  | > 64 |  | 
FC(F)(F)Oc1ccc(NC(=S)N2CCc3c([nH]c4ccc(Cl)cc34)C2)cc1 |  |  | 1 |  | 2

From ChEMBL document CHEMBL4406847, “Tryptoline-based benzothiazoles re-sensitize MRSA to β-lactam antibiotics” (Bioorg Med Chem, 2019)
